Experimental data taken from PubChem BioAssay AID588487 (The Scripps Research Institute Molecular Screening Center, 2011).
The source made the active and inactive calls.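 The calls were made as follows: active = inhibition of at least 50% against any of four protein arginine deiminase enzymes; inactive = the rest.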

How the values were obtained:
Test in all cases: PAD1-4 inhibition by competitive ABPP, late-stage follow-up, orthogonal assay for PAD4 inhibitor project, biochemical, fluorescence, gel-based ABPP, HTS hits (AID 588487)
[1] = target: Protein-arginine deiminase type-4 (Homo sapiens) (UniProt Q9UM07); conditions: recombinant PAD1-4, gel-based ABPP, RFA probe fluorescence; PAD4; at 10 µM; active compounds read high
Chain of Protein-arginine deiminase type-4 (Homo sapiens) (Q9UM07 whole entry, looked up): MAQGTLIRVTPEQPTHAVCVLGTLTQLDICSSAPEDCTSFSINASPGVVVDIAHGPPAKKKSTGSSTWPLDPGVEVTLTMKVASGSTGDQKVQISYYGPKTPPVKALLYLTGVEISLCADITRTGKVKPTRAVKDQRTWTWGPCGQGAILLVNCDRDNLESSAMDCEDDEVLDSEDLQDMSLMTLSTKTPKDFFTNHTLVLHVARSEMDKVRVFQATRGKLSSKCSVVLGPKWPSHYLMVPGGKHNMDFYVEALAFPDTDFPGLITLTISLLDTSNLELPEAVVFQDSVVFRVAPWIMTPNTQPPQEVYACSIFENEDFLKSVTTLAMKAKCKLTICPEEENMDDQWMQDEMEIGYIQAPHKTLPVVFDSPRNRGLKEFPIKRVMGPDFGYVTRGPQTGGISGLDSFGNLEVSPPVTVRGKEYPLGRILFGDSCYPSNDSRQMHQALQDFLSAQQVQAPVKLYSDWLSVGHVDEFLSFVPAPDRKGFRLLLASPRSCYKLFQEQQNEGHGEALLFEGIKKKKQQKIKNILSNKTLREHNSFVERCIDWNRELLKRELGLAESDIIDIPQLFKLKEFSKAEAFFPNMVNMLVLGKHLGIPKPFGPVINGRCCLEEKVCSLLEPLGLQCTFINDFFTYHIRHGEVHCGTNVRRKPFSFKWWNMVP
Summary of the method: (§1)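 System – recombinant PAD1, PAD2, PAD3 or PAD4 · Input – PAD enzyme 10 µM · Probe or stimulus – RFA fluorescent probe at 1 µM · Dosing – single compound dose of 10 µM, DMSO vehicle · Times – 15 min compound pre-incubation plus 30 min probe step, 37 °C · Signal – SDS-PAGE gel fluorescence, band integrated optical density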

[2] = target: Protein-arginine deiminase type-1 (Homo sapiens) (UniProt Q9ULC6); conditions: recombinant PAD1-4, gel-based ABPP, RFA probe fluorescence; PAD1; at 10 µM; active compounds read high
Chain of Protein-arginine deiminase type-1 (Homo sapiens) (Q9ULC6 whole entry, looked up): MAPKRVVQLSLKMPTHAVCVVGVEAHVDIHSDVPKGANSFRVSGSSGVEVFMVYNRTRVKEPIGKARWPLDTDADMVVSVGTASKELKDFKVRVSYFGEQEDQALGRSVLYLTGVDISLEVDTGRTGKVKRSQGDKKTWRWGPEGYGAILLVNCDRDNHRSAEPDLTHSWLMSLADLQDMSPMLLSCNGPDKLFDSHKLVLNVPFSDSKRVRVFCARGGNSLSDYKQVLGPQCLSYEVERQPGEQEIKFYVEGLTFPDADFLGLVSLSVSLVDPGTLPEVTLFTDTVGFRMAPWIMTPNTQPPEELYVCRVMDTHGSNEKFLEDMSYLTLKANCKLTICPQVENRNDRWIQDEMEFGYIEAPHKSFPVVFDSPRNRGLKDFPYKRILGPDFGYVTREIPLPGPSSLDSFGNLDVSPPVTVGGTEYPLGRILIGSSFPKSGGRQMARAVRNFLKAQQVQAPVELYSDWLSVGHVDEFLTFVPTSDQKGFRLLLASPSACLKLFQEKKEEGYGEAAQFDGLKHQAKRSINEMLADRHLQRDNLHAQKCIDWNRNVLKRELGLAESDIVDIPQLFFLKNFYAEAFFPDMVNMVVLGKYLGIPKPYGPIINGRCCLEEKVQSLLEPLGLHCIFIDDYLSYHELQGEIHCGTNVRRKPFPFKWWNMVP
Summary of the method: as §1

[3] = target: Protein-arginine deiminase type-2 (Homo sapiens) (UniProt Q9Y2J8); conditions: recombinant PAD1-4, gel-based ABPP, RFA probe fluorescence; PAD2; at 10 µM; active compounds read high
Chain of Protein-arginine deiminase type-2 (Homo sapiens) (Q9Y2J8 whole entry, looked up): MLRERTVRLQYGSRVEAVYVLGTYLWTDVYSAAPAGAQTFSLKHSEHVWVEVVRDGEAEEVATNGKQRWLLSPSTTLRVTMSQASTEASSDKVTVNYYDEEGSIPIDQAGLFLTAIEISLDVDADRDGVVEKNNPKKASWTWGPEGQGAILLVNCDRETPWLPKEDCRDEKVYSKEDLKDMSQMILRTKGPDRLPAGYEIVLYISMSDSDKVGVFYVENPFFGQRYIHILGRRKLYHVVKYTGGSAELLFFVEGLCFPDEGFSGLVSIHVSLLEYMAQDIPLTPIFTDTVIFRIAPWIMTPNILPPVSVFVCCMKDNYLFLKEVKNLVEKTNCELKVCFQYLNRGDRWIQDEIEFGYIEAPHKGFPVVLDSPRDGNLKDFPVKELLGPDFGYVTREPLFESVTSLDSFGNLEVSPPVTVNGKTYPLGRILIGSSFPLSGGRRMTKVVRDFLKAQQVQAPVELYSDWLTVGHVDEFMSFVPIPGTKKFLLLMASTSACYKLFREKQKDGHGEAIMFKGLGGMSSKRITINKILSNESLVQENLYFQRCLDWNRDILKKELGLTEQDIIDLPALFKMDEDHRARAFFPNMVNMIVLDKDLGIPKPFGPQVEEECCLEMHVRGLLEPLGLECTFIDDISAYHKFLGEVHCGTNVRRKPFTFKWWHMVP
Summary of the method: as §1

[4] = target: Protein-arginine deiminase type-3 (Homo sapiens) (UniProt Q9ULW8); conditions: recombinant PAD1-4, gel-based ABPP, RFA probe fluorescence; PAD3; at 10 µM; active compounds read high
Chain of Protein-arginine deiminase type-3 (Homo sapiens) (Q9ULW8 whole entry, looked up): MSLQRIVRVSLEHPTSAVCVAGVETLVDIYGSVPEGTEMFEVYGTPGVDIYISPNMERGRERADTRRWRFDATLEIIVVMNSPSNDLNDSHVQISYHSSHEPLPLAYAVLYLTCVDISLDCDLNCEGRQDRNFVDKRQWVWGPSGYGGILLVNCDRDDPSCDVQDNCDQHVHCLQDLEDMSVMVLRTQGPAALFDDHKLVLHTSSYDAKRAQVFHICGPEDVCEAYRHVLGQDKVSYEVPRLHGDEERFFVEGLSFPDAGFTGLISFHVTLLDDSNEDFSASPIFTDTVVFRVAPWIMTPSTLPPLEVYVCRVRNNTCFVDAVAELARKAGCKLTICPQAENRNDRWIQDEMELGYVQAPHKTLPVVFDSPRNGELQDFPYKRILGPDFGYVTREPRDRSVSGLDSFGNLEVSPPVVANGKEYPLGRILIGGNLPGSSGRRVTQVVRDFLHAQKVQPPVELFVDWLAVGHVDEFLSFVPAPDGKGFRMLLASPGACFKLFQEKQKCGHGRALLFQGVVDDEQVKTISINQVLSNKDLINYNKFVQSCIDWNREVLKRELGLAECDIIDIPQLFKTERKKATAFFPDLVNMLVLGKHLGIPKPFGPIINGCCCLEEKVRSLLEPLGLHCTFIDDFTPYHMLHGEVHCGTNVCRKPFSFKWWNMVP
Summary of the method: as §1

| Compound | inhibition [1] | inhibition [2] | inhibition [3] | inhibition [4] |
| --- | --- | --- | --- | --- |
| CCNC(=S)NNC(=O)c1csc(C)c1 | 25% (inactive) | 2% (inactive) | -19% (inactive) | 14% (inactive) |
| O=C(NC1CCCCC1)C(c1cccs1)N(CCCN1CCOCC1)C(=O)c1ccc(-c2ccccc2)[nH]1 (stereo unspecified) | 59% | -42% (inactive) | -27% (inactive) | 15% (inactive) |
| CC(NC(=O)Nc1ccc(O)cc1)(C(F)(F)F)C(F)(F)F | 60% | 29% (inactive) | 31% (inactive) | -29% (inactive) |
| N#CCCn1[nH]c(-c2ccccc2)cc1=O | 32% (inactive) | 47% (inactive) | 29% (inactive) | 3% (inactive) |
| S=C(NCc1ccco1)Nc1cccc(Cl)c1 | 1% (inactive) | 46% (inactive) | 25% (inactive) | 43% (inactive) |
| c1ccc(CCn2c3ccccc3c3nnc(SCc4ccc5nonc5c4)nc32)cc1 | 31% (inactive) | 18% (inactive) | 14% (inactive) | 21% (inactive) |
| O=C(O)CCC(=O)c1ccc(-c2ccccc2)cc1 | -51% (inactive) | 16% (inactive) | -45% (inactive) | 24% (inactive) |
| O=c1cc(-c2ccc(Br)cc2)[nH][nH]1 | 51% | 6% (inactive) | -6% (inactive) | 20% (inactive) |
| Cc1ccc(C2CC(=O)Oc3cc(O)ccc32)cc1 (stereo unspecified) | -30% (inactive) | 40% (inactive) | -2% (inactive) | 43% (inactive) |
| O=c1cc(-c2ccc(F)cc2)[nH][nH]1 | 37% (inactive) | 33% (inactive) | 28% (inactive) | 1% (inactive) |
| O=c1cc(-c2ccc(Cl)cc2)[nH][nH]1 | 41% (inactive) | 33% (inactive) | 62% | -44% (inactive) |
| Cc1c(NC(=O)CSc2nccn2C)c(=O)n(-c2ccccc2)n1C | 66% | 46% (inactive) | 35% (inactive) | -7% (inactive) |

The remaining lines, values ahead:

| inhibition [1] | inhibition [2] | inhibition [3] | inhibition [4] | Compound |
| --- | --- | --- | --- | --- |
| 38% (inactive) | 15% (inactive) | 31% (inactive) | -43% (inactive) | COCc1cc(C)nc(SCC(=O)Nc2ccc3c(c2)n(C)c(=O)n3C)c1C#N |
| 4% (inactive) | 34% (inactive) | 29% (inactive) | 40% (inactive) | CCC(=O)Oc1ccc(C(=O)Nc2cccc(C(=O)NC(C)(C)C)c2)cc1 |
| -7% (inactive) | 27% (inactive) | 14% (inactive) | 35% (inactive) | CS(=O)(=O)c1ccc(N)c(SSc2cc(S(C)(=O)=O)ccc2N)c1 |
| 20% (inactive) | 16% (inactive) | 51% | 19% (inactive) | Cn1c(N)c(C(=O)COC(=O)COc2ccc(Br)cc2)c(=O)n(C)c1=O |
| 80% | 0% (inactive) | 25% (inactive) | -19% (inactive) | Cn1c(=O)c2c(ncn2CC(=O)Nc2nc(-c3ccccc3Cl)cs2)n(C)c1=O |
| 61% | 15% (inactive) | 22% (inactive) | 26% (inactive) | COc1cccc(NC(=O)C2c3cc(OC)c(OC)cc3C(=O)N(C)C2c2cccnc2)c1 (stereo unspecified) |
| 40% (inactive) | 9% (inactive) | 40% (inactive) | 33% (inactive) | CCN(CC)S(=O)(=O)c1ccc(C)c(NS(=O)(=O)c2cc(/C=C/C(=O)O)cc(OC)c2OC)c1 |
